Test results: ChEMBL document CHEMBL4118097, “Selective Inhibitors of Dual Leucine Zipper Kinase (DLK, MAP3K12) with Activity in a Model of Alzheimer's Disease” (J Med Chem, 2017)

Tests used:
[1] = biological target: BDNF/NT-3 growth factors receptor (Homo sapiens) (UniProt Q16620); test: Inhibition of recombinant His-tagged human TrkB cytoplasmic domain expressed in baculovirus expression system at 1 uM by FRET assay relative to control
Procedure, shortened: (§1)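 Single-concentration screen at 1 μM in Life Technologies SelectScreen, across a 220-kinase panel. Z′-LYTE format measures phosphorylation of a labeled peptide by FRET. Results are reported as percent inhibition.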

[2] = biological target: Serine/threonine-protein kinase Chk2 (Homo sapiens) (UniProt O96017); test: Inhibition of recombinant full length His-tagged human CHK2 expressed in baculovirus expression system at 1 uM by FRET assay relative to control
[3] = biological target: Mitogen-activated protein kinase 10 (Homo sapiens, UniProt P53779); test: Inhibition of recombinant full length GST-tagged human JNK3 expressed in baculovirus expression system by FRET assay
[4] = biological target: Casein kinase I isoform delta (Homo sapiens) (UniProt P48730); test: Inhibition of CK1delta (unknown origin) at 1 uM by FRET assay relative to control
[5] = biological target: Rho-associated protein kinase 1 (Homo sapiens) (UniProt Q13464); test: Inhibition of recombinant N-terminal GST-tagged human ROCK1 catalytic domain (1 to 535 residues) expressed in baculovirus expression system at 1 uM by FRET assay relative to control; procedure, shortened: as §1
[6] = biological target: Serine/threonine-protein kinase Sgk2 (Homo sapiens) (UniProt Q9HBY8); test: Inhibition of recombinant full length GST-tagged human SGK2 catalytic domain (54 to 427 residues) expressed in baculovirus expression system at 1 uM by FRET assay relative to control; procedure, shortened: as §1
[7] = biological target: Serine/threonine-protein kinase 16 (Homo sapiens, UniProt O75716); test: Inhibition of recombinant full length His-tagged human STK16 expressed in baculovirus expression system at 1 uM by FRET assay relative to control
Homo sapiens = species on record: Homo sapiens; test: Binding affinity to L-type calcium channel verapamil/phenylalkylamine binding site (unknown origin) receptor at 10 uM relative to control
Procedure, shortened: (§2)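 Broad radioligand-binding and enzyme screening panel covering 42 targets (biogenic amine and neuropeptide receptors, ion channels, neurotransmitter transporters, acetylcholinesterase). Single test concentration of 10 μM. Results expressed as binding relative to control, with a hit defined as >50% of control.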

[8] = biological target: Eukaryotic elongation factor 2 kinase (Homo sapiens) (UniProt O00418); test: Inhibition of recombinant full length GST-tagged human eEF2K expressed in Escherichia coli at 1 uM by FRET assay relative to control
[9] = biological target: Endothelin-1 receptor (Homo sapiens) (UniProt P25101); test: Binding affinity to recombinant human ETA receptor at 10 uM relative to control; procedure, shortened: as §2
[10] = biological target: Ephrin type-A receptor 1 (Homo sapiens) (UniProt P21709); test: Inhibition of recombinant GST-tagged human EphA1 cytoplasmic domain expressed in baculovirus expression system at 1 uM by FRET assay relative to control
Procedure, shortened: (§3)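 Single-point screen at 1 μM compound in a 220-kinase panel run by Life Technologies (SelectScreen). Z′-LYTE format: phosphorylation of a labeled peptide substrate read by FRET. Values are reported as percent inhibition.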

[11] = biological target: Insulin receptor-related protein (Homo sapiens) (UniProt P14616); test: Inhibition of recombinant GST-tagged human IRR cytoplasmic domain (944 to 1297 residues) expressed in baculovirus expression system at 1 uM by FRET relative to control; procedure, shortened: as §3
[12] = biological target: Protein kinase C epsilon type (Homo sapiens) (UniProt Q02156); test: Inhibition of recombinant full length human PKCepsilon expressed in baculovirus expression system at 1 uM by FRET assay relative to control
[13] = biological target: Ephrin type-A receptor 8 (Homo sapiens) (UniProt P29322); test: Inhibition of recombinant GST-tagged human EphA8 cytoplasmic domain expressed in baculovirus expression system at 1 uM by FRET assay relative to control; procedure, shortened: as §3
[14] = biological target: Tyrosine-protein kinase Fgr (Homo sapiens) (UniProt P09769); test: Inhibition of recombinant full length His-tagged human FGR expressed in baculovirus expression system at 1 uM by FRET assay relative to control
[15] = biological target: Adrenergic receptor alpha-1 (Homo sapiens) (UniProt P35348+P25100+P35368); test: Binding affinity to alpha1 adrenergic receptor (unknown origin) at 10 uM relative to control; assay type: protein assay; procedure, shortened: as §2
[16] = biological target: NUAK family SNF1-like kinase 1 (Homo sapiens) (UniProt O60285); test: Inhibition of recombinant full length His-tagged human ARK5 expressed in baculovirus expression system at 1 uM by FRET assay relative to control
[17] = biological target: Glycogen synthase kinase-3 beta (Homo sapiens) (UniProt P49841); test: Inhibition of recombinant full length His-tagged human GSK3beta expressed in baculovirus expression system at 1 uM by FRET relative to control
[18] = biological target: Myosin light chain kinase (Homo sapiens) (UniProt Q32MK0); test: Inhibition of recombinant human full length N-terminal GST-tagged caMLCK expressed in baculovirus expression system at 1 uM by FRET assay relative to control
[19] = biological target: Megakaryocyte-associated tyrosine-protein kinase (Homo sapiens) (UniProt P42679); test: Inhibition of recombinant full length His-tagged human Hyl cytoplasmic domain expressed in Escherichia coli at 1 uM by FRET relative to control
[20] = biological target: cAMP-dependent protein kinase catalytic subunit PRKX (Homo sapiens) (UniProt P51817); test: Inhibition of full length GST-tagged human PRKX expressed in Escherichia coli at 1 uM by FRET assay relative to control
[21] = biological target: Mitogen-activated protein kinase kinase kinase kinase 4 (Homo sapiens) (UniProt O95819); test: Inhibition of recombinant GST-tagged human MAP4K4 (1 to 328 residues) expressed in baculovirus expression system at 1 uM by FRET assay relative to control; procedure, shortened: as §3
[22] = biological target: Serine/threonine-protein kinase 25 (Homo sapiens) (UniProt O00506); test: Inhibition of recombinant full length GST-tagged human YSK1 expressed in baculovirus expression system at 1 uM by FRET assay relative to control
[23] = biological target: Casein kinase II subunit alpha (Homo sapiens) (UniProt P68400); test: Inhibition of CK2alpha1 (unknown origin) at 1 uM by FRET assay relative to control
[24] = biological target: Substance-P receptor (Homo sapiens) (UniProt P25103); test: Binding affinity to recombinant human NK1 receptor at 10 uM relative to control; procedure, shortened: as §2
[25] = biological target: Vascular endothelial growth factor receptor 2 (Homo sapiens) (UniProt P35968); test: Inhibition of recombinant His-tagged human KDR cytoplasmic domain (789 to 1356 residues) expressed in baculovirus expression system at 1 uM by FRET assay relative to control; procedure, shortened: as §3
[26] = biological target: Receptor tyrosine-protein kinase erbB-4 (Homo sapiens) (UniProt Q15303); test: Inhibition of recombinant N-terminal GST-tagged human ErbB4 cytoplasmic domain expressed in baculovirus expression system at 1 uM by FRET assay relative to control; procedure, shortened: as §1
[27] = biological target: High affinity nerve growth factor receptor (Homo sapiens, UniProt P04629); test: Inhibition of recombinant His-tagged human TrkA cytoplasmic domain (441 to 796 residues) expressed in baculovirus expression system at 1 uM by FRET assay relative to control; procedure, shortened: as §1

Protein kinase C epsilon type (Homo sapiens), sequence (Q02156 whole entry, the tested form may be a part): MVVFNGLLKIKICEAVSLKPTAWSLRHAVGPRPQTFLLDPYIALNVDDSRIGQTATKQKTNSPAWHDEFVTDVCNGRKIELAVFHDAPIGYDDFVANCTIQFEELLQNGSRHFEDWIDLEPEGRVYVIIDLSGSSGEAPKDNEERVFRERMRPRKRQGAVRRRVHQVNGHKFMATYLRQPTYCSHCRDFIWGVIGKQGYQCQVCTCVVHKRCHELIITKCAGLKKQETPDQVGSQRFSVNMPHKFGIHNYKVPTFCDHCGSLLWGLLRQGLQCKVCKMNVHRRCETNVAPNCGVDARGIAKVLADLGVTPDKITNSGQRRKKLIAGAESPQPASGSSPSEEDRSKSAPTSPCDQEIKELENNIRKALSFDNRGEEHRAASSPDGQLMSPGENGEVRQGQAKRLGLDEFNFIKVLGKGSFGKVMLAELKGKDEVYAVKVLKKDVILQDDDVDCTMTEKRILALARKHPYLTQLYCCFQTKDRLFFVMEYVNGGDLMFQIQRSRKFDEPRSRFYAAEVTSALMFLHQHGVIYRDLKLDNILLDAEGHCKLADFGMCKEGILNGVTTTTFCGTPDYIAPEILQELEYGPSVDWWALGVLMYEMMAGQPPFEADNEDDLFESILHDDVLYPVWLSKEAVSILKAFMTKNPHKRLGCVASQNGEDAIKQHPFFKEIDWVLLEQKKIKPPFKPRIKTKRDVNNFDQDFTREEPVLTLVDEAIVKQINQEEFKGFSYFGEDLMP
Serine/threonine-protein kinase Sgk2 (Homo sapiens), sequence (Q9HBY8 whole entry, the tested form may be a part): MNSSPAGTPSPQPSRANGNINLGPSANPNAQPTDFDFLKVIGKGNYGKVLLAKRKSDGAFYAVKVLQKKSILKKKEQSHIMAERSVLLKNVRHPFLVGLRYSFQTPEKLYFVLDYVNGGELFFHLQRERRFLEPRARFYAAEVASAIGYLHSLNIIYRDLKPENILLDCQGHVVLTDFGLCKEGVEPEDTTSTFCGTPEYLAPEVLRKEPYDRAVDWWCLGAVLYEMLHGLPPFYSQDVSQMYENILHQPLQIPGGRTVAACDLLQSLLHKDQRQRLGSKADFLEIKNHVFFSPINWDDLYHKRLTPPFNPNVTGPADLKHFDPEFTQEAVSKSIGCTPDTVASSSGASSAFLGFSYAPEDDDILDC
Casein kinase II subunit alpha (Homo sapiens), sequence (P68400 whole entry, looked up): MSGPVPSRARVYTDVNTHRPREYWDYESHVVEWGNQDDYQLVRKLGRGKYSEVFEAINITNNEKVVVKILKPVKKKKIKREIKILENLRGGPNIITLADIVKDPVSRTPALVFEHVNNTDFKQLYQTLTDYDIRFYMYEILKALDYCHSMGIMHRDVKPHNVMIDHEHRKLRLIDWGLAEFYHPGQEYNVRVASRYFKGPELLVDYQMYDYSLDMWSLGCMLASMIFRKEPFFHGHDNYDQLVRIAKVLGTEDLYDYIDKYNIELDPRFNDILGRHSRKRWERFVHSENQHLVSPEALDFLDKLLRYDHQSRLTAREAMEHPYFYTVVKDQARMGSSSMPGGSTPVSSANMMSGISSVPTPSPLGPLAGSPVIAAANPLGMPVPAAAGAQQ
Serine/threonine-protein kinase 16, sequence (O75716 whole entry): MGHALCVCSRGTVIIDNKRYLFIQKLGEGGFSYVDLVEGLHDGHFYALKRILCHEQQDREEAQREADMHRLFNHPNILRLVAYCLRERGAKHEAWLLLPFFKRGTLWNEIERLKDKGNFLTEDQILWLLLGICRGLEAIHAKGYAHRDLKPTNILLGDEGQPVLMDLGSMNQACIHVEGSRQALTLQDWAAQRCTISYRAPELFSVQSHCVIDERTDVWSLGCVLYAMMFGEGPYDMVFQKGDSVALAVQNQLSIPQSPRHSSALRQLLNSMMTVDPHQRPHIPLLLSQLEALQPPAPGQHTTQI
cAMP-dependent protein kinase catalytic subunit PRKX (Homo sapiens), sequence (P51817 whole entry, the tested form may be a part): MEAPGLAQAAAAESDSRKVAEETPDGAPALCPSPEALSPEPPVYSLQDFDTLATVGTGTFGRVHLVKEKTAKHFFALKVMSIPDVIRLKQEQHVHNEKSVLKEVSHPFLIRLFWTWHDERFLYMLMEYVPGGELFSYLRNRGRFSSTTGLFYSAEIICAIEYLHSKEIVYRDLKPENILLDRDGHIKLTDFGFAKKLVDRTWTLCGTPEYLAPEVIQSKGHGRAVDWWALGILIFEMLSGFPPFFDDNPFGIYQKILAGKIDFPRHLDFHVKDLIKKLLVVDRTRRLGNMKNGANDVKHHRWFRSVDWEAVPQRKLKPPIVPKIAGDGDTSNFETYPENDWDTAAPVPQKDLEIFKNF
Endothelin-1 receptor (Homo sapiens), sequence (P25101 whole entry, the tested form may be a part): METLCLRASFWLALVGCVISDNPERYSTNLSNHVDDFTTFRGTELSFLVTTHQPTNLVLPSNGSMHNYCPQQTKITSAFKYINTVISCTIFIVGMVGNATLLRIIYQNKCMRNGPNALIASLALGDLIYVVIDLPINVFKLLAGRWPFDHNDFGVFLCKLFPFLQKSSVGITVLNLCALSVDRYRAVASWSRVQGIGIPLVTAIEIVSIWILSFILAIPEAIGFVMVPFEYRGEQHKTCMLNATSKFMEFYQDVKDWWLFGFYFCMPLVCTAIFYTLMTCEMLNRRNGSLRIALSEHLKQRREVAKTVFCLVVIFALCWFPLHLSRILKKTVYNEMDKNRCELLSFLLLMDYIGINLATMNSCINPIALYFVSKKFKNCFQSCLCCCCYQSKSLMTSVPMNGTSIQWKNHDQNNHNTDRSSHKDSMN
Rho-associated protein kinase 1 (Homo sapiens), sequence (Q13464 2-1354 limits assumed): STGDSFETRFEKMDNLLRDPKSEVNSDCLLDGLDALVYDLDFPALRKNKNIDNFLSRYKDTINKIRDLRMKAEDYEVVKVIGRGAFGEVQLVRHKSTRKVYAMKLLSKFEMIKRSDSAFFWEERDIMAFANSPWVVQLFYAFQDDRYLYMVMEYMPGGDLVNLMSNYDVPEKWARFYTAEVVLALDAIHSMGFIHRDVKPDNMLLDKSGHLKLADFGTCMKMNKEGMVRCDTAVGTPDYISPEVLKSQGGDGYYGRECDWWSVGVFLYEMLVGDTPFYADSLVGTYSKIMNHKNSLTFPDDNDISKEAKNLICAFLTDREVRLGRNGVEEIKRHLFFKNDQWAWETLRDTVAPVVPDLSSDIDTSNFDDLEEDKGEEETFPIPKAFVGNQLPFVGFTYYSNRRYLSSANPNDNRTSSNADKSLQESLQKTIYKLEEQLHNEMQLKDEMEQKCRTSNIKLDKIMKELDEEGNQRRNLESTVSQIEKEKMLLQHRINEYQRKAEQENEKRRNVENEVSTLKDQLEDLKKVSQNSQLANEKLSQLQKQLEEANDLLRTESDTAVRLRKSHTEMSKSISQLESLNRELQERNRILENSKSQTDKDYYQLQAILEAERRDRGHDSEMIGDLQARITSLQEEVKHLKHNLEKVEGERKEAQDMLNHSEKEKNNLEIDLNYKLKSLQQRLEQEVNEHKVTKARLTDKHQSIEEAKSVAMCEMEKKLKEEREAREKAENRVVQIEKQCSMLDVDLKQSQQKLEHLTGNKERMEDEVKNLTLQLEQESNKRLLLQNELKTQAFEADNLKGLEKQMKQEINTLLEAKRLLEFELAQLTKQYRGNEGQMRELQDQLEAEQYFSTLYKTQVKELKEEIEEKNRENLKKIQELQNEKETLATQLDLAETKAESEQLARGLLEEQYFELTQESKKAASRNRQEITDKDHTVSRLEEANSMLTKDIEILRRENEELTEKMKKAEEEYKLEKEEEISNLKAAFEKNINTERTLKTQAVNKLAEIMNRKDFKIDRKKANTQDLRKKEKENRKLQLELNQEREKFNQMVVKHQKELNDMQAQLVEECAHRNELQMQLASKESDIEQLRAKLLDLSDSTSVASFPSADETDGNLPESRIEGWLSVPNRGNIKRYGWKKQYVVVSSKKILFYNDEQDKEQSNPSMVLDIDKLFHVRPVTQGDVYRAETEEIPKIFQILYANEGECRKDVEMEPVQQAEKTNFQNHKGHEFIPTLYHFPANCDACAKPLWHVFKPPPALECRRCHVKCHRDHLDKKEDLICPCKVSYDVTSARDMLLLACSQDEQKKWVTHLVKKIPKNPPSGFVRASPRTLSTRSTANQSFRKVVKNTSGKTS
Substance-P receptor (Homo sapiens), sequence (P25103 whole entry, the tested form may be a part): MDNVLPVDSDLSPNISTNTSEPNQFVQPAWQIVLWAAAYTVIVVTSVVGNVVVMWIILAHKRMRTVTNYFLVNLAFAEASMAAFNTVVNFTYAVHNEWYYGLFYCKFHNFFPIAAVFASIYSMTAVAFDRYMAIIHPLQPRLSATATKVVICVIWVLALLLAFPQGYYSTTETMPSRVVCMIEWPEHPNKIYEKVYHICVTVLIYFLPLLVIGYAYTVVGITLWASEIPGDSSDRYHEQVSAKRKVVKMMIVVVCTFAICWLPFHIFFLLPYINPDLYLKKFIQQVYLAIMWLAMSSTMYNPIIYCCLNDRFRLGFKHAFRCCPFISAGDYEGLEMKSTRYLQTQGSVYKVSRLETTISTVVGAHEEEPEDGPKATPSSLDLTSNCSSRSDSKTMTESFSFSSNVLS
Serine/threonine-protein kinase Chk2 (Homo sapiens), sequence (O96017 whole entry): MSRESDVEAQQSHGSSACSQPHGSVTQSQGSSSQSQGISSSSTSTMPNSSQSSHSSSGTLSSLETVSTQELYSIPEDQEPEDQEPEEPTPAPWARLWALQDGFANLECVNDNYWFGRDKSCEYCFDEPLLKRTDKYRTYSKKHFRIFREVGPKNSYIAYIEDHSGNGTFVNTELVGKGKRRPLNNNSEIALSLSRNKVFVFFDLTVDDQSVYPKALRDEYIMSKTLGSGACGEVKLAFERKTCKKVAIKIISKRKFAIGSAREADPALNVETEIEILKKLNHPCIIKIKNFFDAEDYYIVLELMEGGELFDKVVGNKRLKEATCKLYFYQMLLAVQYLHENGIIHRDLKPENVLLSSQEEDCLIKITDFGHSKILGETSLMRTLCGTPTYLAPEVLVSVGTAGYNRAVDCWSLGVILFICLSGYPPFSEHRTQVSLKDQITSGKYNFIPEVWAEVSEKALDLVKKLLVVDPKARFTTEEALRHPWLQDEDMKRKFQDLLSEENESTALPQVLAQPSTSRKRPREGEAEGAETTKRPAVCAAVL

Row | SMILES | inhibition [1] [%] | inhibition [2] [%] | IC50 [3] [µM] | inhibition [4] [%] | inhibition [5] [%] | inhibition [6] [%] | inhibition [7] [%] | Activity (Homo sapiens) [%] | inhibition [8] [%] | Activity [9] [%] | inhibition [10] [%] | inhibition [11] [%] | inhibition [12] [%] | inhibition [13] [%] | inhibition [14] [%] | Activity [15] [%] | inhibition [16] [%] | inhibition [17] [%] | inhibition [18] [%] | inhibition [19] [%] | other results
1 | CC(C)n1nc(-c2cnc(N)c(OC(F)(F)F)c2)cc1[C@H]1[C@@H]2CN(C3COC3)C[C@@H]21 | 44.3 | 12.8 | > 10 | 10 | 8.8 | 2.7 | 50.3 | > 50 | 4.4 | > 50 | 13.5 | 32.7 | 1.9 | 8.7 | 31.9 | > 50 | 30.1 | 11.3 | 0.8 | 7.5 | inhibition [20]: -2.9%; inhibition [21]: 22.1%; inhibition [22]: 8%; inhibition [23]: 1.5%; Activity [24]: > 50%; inhibition [25]: 10.6%; inhibition [26]: 2.5%; inhibition [27]: 67.1%
2 | Nc1ncc(-c2cc([C@H]3[C@@H]4CN(C5COC5)C[C@@H]43)n(CC3CC3)n2)cc1C(F)(F)F | 38.8 | 16.3 | > 10 | -0.3 | -7.4 | 0.3 | 33.2 | > 50 | -5.1 | > 50 | 30.8 | 15.9 | -5 | 18.6 | 32.2 | > 50 | 29.1 | 1.3 | 1.3 | 0.1 | inhibition [20]: -7.2%; inhibition [21]: 21.4%; inhibition [22]: -3.8%; inhibition [23]: 3.5%; Activity [24]: > 50%; inhibition [25]: 35%; inhibition [26]: 5.3%; inhibition [27]: 56.1%
